rCAG RNA binder = binders of r(CAG) RNA repeats, primary screen, biochemical, fluorescence. actives 1.3% (n = 370,000). inhibition, % at 3 µM. r(CAG) RNA repeat, TO-PRO-1 dye displacement fluorescence;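 active means inhibition above the plate cutoff, the mean of all test compounds on that plate plus 3 SD, cut at about 35% in these data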;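 further: higher means more dye released from RNA so lower well fluorescence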
mABHD4 FP = ABHD4 inhibitors, primary screen, biochemical, fluorescence polarization, mouse. actives 0.54% (n = 370,000). inhibition, % at 8.92 µM. purified mABHD4, FP-Rh probe fluorescence polarization. (Lyso)-N-acylphosphatidylethanolamine lipase (Mus musculus), Q8VD66;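 active means inhibition exceeding the mean over every tested compound plus 3 SD, cut at about 30% in these data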
Target sequence (Q8VD66 whole entry, looked up): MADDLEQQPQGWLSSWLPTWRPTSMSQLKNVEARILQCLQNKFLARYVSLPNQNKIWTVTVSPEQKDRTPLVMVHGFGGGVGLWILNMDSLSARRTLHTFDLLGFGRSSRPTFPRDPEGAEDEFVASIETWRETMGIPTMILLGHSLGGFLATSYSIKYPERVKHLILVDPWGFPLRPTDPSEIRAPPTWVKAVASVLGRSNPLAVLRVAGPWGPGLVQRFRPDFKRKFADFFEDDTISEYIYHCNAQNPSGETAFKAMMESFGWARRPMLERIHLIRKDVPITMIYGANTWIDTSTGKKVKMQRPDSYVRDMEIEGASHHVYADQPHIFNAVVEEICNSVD
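system = mouse ABHD4 enzyme, wild type | medium = HEPES pH 7.0, NaCl, Pluronic buffer | also added = FP-Rh probe | incubation = Enzyme–compound pre-incubation 45 min, then probe 60 min, both 25 °C | technique = fluorescence polarization, excitation 525 nm, emission 598 nm, BODIPY TMR filters | controls = S159A mutant high control, sample median low control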
SIAE primary = human SIAE inhibitors, primary screen, biochemical, fluorescence polarization, FP-Rh probe, 1536-well HTS; inhibition, % at 9.66 µM; SIAE FP-Rh probe binding; actives 0.69% (n = 370,000); Sialate O-acetylesterase (Homo sapiens), Q9HAT2;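 active means inhibition above a cutoff: mean of compounds within the control limits plus 3 SD of those, cut at about 17% in these data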
TCR-CD3 inh = inhibitors of human TCR-CD3 interaction, primary screen, biochemical, fluorescence, TAMRA-labeled TCR probe. T-cell receptor (TCR). inhibition, % at 9.4 µM. actives 0.37% (n = 360,000). AID 651800, 2012; in the data active means inhibition above about 19%;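 further: recombinant mutant TCR 2C K166C tagged with TAMRA read by polarization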
HTRA1 inhibitor = HTRA1 serine protease inhibitors, primary screen, biochemical, fluorescence polarization, HTS. actives 0.5% (n = 340,000). Q92743. AID 504803, 2011. recombinant HTRA1, FP-rhodamine activity-based probe. inhibition, % at 5.96 µM; in the data active means inhibition above about 36%
SIAE inh conf = human SIAE inhibitors, retest, confirmation, biochemical, fluorescence polarization, FP-Rh probe, triplicate | shares compounds with SIAE primary | SIAE FP-Rh activity-based probe | inhibition, % at 9.66 µM | actives 13% (n = 2,300);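 active means mean inhibition of the replicates above the hit cutoff set in the primary screen, cut at about 17% in these data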;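 further: inhibitors lower polarization as more probe stays unbound to SIAE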
A number is an active result. Rows were chosen to be rich in hits. Some 2.5% of all compounds tested hit in one or more screens of this group.

Results for NC(=O)c1cc(S(=O)(=O)NCCc2ccccc2)cs1 ?
rCAG RNA binder: inactive; mABHD4 FP: inactive; SIAE primary: inactive; TCR-CD3 inh: inactive; HTRA1 inhibitor: inactive

What do the screens show for `COC(=O)CSc1nc(-c2ccc(F)cc2)cc(C(F)(F)F)n1`?
rCAG RNA binder: inactive; mABHD4 FP: inactive; SIAE primary: 27.7; TCR-CD3 inh: inactive; HTRA1 inhibitor: inactive; SIAE inh conf: inactive

Results for C/C(=N\NC(=O)c1cc([N+](=O)[O-])cc([N+](=O)[O-])c1)c1ccco1 ?
rCAG RNA binder: inactive; mABHD4 FP: inactive; SIAE primary: 18; TCR-CD3 inh: inactive; HTRA1 inhibitor: inactive; SIAE inh conf: inactive

Results for Cc1ccn2c(=O)nc(SCC(=O)N3CCN(c4ccccc4)CC3)nc2c1 ?
rCAG RNA binder: inactive; mABHD4 FP: inactive; SIAE primary: 18; TCR-CD3 inh: inactive; HTRA1 inhibitor: inactive; SIAE inh conf: inactive

How did NC(=O)c1ccccc1NS(=O)(=O)c1ccccc1 do in these assays?
rCAG RNA binder: inactive; mABHD4 FP: inactive; SIAE primary: inactive; TCR-CD3 inh: inactive; HTRA1 inhibitor: inactive

How did CC1=C(C(=O)Nc2cc(C(=O)N3CCN(c4ccc(Cl)cc4)CC3)ccc2C)SCCO1 do in these assays?
rCAG RNA binder: inactive; mABHD4 FP: inactive; SIAE primary: 19; TCR-CD3 inh: inactive; HTRA1 inhibitor: inactive; SIAE inh conf: inactive

How did Cc1cc(C)c2c(CC(=O)NNC(=O)c3ccccc3)coc2c1 do in these assays?
rCAG RNA binder: inactive; mABHD4 FP: inactive; SIAE primary: inactive; TCR-CD3 inh: inactive; HTRA1 inhibitor: inactive

Results for O=C1c2ccccc2C(c2nnnn2-c2ccc3c(c2)OCCO3)N1Cc1cccnc1 (centres undefined) ?
rCAG RNA binder: inactive; mABHD4 FP: inactive; SIAE primary: 25; TCR-CD3 inh: inactive; SIAE inh conf: inactive

What do the screens show for `CC(C)(C)C(=O)N1CCN(c2nc3ccc(Br)cc3s2)CC1`?
rCAG RNA binder: inactive; mABHD4 FP: inactive; SIAE primary: inactive; TCR-CD3 inh: inactive; HTRA1 inhibitor: inactive

Results for O=C(NC(Cc1c[nH]c2ccccc12)C(=O)Nc1ccc(F)c([N+](=O)[O-])c1)c1cccs1 (centres undefined) ?
rCAG RNA binder: inactive; mABHD4 FP: inactive; SIAE primary: 19; TCR-CD3 inh: inactive; HTRA1 inhibitor: inactive; SIAE inh conf: inactive

What do the screens show for `COc1ccc(OCC(=O)NNC(=O)c2ccc3c(=O)n4c(nc3c2)CCC4)cc1`?
rCAG RNA binder: inactive; mABHD4 FP: inactive; SIAE primary: inactive; TCR-CD3 inh: inactive; HTRA1 inhibitor: inactive

What do the screens show for `CCCC(C(=O)NC1CCCC1)N(Cc1ccc2c(c1)OCO2)C(=O)c1snc(C(N)=O)c1N` (centres undefined)?
rCAG RNA binder: inactive; mABHD4 FP: inactive; SIAE primary: 24; TCR-CD3 inh: inactive; HTRA1 inhibitor: inactive; SIAE inh conf: inactive

How did CCOC(=O)C(=O)c1csc(NC(=O)COc2ccc(N(C)S(=O)(=O)c3ccc(F)cc3)cc2)n1 do in these assays?
rCAG RNA binder: inactive; mABHD4 FP: inactive; SIAE primary: inactive; TCR-CD3 inh: inactive; HTRA1 inhibitor: inactive

How did CCNC(=S)NN=C1c2ccccc2-c2ccccc21 do in these assays?
rCAG RNA binder: inactive; mABHD4 FP: inactive; SIAE primary: 24; TCR-CD3 inh: inactive; HTRA1 inhibitor: inactive; SIAE inh conf: inactive

How did O=C(O)C1Nc2c(C(=O)N3CCOCC3)cccc2C2C=CCC12 (centres undefined) do in these assays?
HTRA1 inhibitor: inactive

How did N/C(=N\N=C\c1ccnc2ccccc12)SC1CC(=O)N(c2ccc(Br)cc2)C1=O (centres undefined) do in these assays?
rCAG RNA binder: inactive; mABHD4 FP: inactive; SIAE primary: inactive; TCR-CD3 inh: inactive; HTRA1 inhibitor: inactive

Results for O=C(O)c1cc(S(=O)(=O)N2CCCCC2)sc1Cl ?
rCAG RNA binder: inactive; mABHD4 FP: inactive; SIAE primary: inactive; TCR-CD3 inh: inactive; HTRA1 inhibitor: inactive

Results for CCCN(CCC)Cc1c(C(=O)N/N=C/c2ccco2)nnn1-c1nonc1N ?
rCAG RNA binder: inactive; mABHD4 FP: inactive; SIAE primary: 17; TCR-CD3 inh: inactive; HTRA1 inhibitor: inactive; SIAE inh conf: inactive

Results for CCC12CCCN3CCc4c(n(c5ccccc45)C(O)(C(=O)OC)C1)C32 (centres undefined) ?
rCAG RNA binder: inactive; mABHD4 FP: inactive; SIAE primary: 21; TCR-CD3 inh: inactive; HTRA1 inhibitor: inactive; SIAE inh conf: inactive

High-throughput results: PubChem, The Scripps Research Institute Molecular Screening Center
